Converted amounts (≈) assume the structure as drawn.
Columns and labels:
[1] = Half-life was evaluated for pharmacokinetic data in rats; type: ADME, organism-based; conditions: rat, in vivo
How it was run: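 Male Sprague-Dawley rats, single 20 mg/kg intravenous dose in saline via indwelling jugular vein cannula; serial blood sampling from the same cannula over 4 h. Plasma levels measured by agar well diffusion bioassay with E. coli ATCC 4157 (detection limit ≤0.80 µg/mL). Half-life calculated as 0.693/β, β being the terminal slope of the plasma concentration–time curve.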

Enterobacter cloacae [2] = test: Truncation of the zone of inhibition was graded for Enterobacter cloacae EB17 on a 30 ug disk of test compound; type: functional
How it was run: (§1)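 Cefoxitin disk approximation: Mueller-Hinton agar swab-inoculated with ~1×10^8 cells/mL of inducible Enterobacter strains; 30 µg test-compound disks plus 30 µg cefoxitin disks placed ~15 mm from their edge. Overnight at 35 °C in ambient air; truncation of inhibition zone on cefoxitin-proximal side graded as a measure of induced β-lactamase effect.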

Enterobacter cloacae [3] = test: Truncation of the zone of inhibition was graded for Enterobacter cloacae EB5 on a 30 ug disk of test compound; type: functional; how it was run: as §1
Enterobacter cloacae [4] = test: Truncation of the zone of inhibition was graded for Enterobacter cloacae EB57 on a 30 ug disk of test compound; type: functional; how it was run: as §1
Rattus norvegicus = species: Rattus norvegicus; test: Urinary recovery was evaluated for pharmacokinetic data in rats; type: organism-based; conditions: Urine
How it was run: (§2)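 Male Sprague-Dawley rats given 20 mg/kg IV in saline via indwelling jugular vein cannula; serial blood sampling through cannula, plasma and urine collected over 4 h. Drug levels by agar well diffusion bioassay with E. coli ATCC 4157 (detection limit ≤0.80 μg/mL). Half-life = 0.693/β from terminal plasma slope; urinary recovery as percent of administered dose.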

Escherichia coli [5] = test: Minimal inhibitory activity against the Escherichia coli (EC14); type: functional
How it was run: (§3)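 Agar dilution: compounds diluted in 0.1 M phosphate buffer pH 7.0, incorporated into Mueller-Hinton agar with 1% Bacto-Supplement C at 50 °C. Overnight cultures diluted to ~1×10^4 cells/µL, 1 µL spotted onto plates; incubated overnight at 35 °C in ambient air. MIC = lowest concentration preventing visible growth.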

Escherichia coli [6] = test: Minimal inhibitory activity against the E. coli(TEM beta lactamase containing); type: functional; how it was run: as §3
Enterobacter cloacae [7] = test: Minimal inhibitory activity against the Enterobacter cloacae (265A beta lactamase containing); type: functional; how it was run: as §3
Enterobacter cloacae [8] = test: Minimal inhibitory activity against the Enterobacter cloacae (EB5); type: functional; how it was run: as §3
Haemophilus influenzae = test: Minimal inhibitory activity against the Haemophilus influenzae (C.L); type: functional; how it was run: as §3
Klebsiella [9] = test: Minimal inhibitory activity against the Klebsiella(KAE beta lactamase containing); type: functional; how it was run: as §3
Klebsiella [10] = test: Minimal inhibitory activity against the Klebsiella (X26); type: functional; how it was run: as §3
Morganella morganii = test: Minimal inhibitory activity against the Proteus morganii (PR15); type: functional; how it was run: as §3
Pseudomonas aeruginosa = test: Minimal inhibitory activity against the Pseudomonas aeruginosa (X528); type: functional; how it was run: as §3
Providencia rettgeri = test: Minimal inhibitory activity against the Proteus rettgeri (C24); type: functional; how it was run: as §3
Salmonella = test: Minimal inhibitory activity against the Salmonella (X514); type: functional; how it was run: as §3
[11] = system: Staphylococcus epidermidis; test: Minimal inhibitory activity against the Staphylococcus epidermidis (222); type: functional; how it was run: as §3
Staphylococcus aureus = test: Minimal inhibitory activity against the Staphylococcus aureus (X1.1); type: functional; how it was run: as §3
Streptococcus pneumoniae = test: Minimal inhibitory activity against the Streptococcus pneumoniae (PARK); type: functional; how it was run: as §3
Streptococcus pyogenes = test: Minimal inhibitory activity against the Streptococcus pyogenes (C203); type: functional; how it was run: as §3
[12] = Half-life was evaluated for pharmacokinetic data in rats.; type: ADME, organism-based; conditions: rat, in vivo; how it was run: as §2

SMILES | Zone diameter (Enterobacter cloacae [2]) | Zone diameter (Enterobacter cloacae [3]) | Zone diameter (Enterobacter cloacae [4]) | Recovery (Rattus norvegicus) | MIC (Escherichia coli [5]) | MIC (Escherichia coli [6]) | MIC (Enterobacter cloacae [7]) | MIC (Enterobacter cloacae [8]) | MIC (Haemophilus influenzae) | MIC (Klebsiella [9]) | MIC (Klebsiella [10]) | MIC (Morganella morganii) | MIC (Pseudomonas aeruginosa) | MIC (Providencia rettgeri) | MIC (Salmonella) | MIC [11] | MIC (Staphylococcus aureus) | MIC (Streptococcus pneumoniae) | MIC (Streptococcus pyogenes) | further results
CO/N=C(\C(=O)N[C@@H]1C(=O)N2C(C(=O)[O-])=C(C[n+]3ccccc3)CC[C@H]12)c1csc(N)n1 | 35 mm | 26 mm | 26 mm | 87.9% |  |  |  |  |  |  |  |  |  |  |  |  |  |  |  | half-life [1]: 22.9 min
CO/N=C(\C(=O)N[C@@H]1C(=O)N2C(C(=O)[O-])=C(C[n+]3ccccc3)CS[C@H]12)c1csc(N)n1 | 30 mm | 30 mm | 30 mm |  |  |  |  |  |  |  |  |  |  |  |  |  |  |  |  | 
CO/N=C(\C(=O)N[C@@H]1C(=O)N2C(C(=O)[O-])=C([n+]3cccc4c3CCCC4)CC[C@H]12)c1csc(N)n1 |  |  |  |  | 0.125 µg/mL (≈ 0.252 µM) | 1 µg/mL (≈ 2.01 µM) | 2 µg/mL (≈ 4.03 µM) | 0.25 µg/mL (≈ 0.503 µM) | 0.5 µg/mL (≈ 1.01 µM) | 16 µg/mL (≈ 32.2 µM) | 0.125 µg/mL (≈ 0.252 µM) | 1 µg/mL (≈ 2.01 µM) | 128 µg/mL (≈ 258 µM) | 4 µg/mL (≈ 8.06 µM) | 0.125 µg/mL (≈ 0.252 µM) | 8 µg/mL (≈ 16.1 µM) | 2 µg/mL (≈ 4.03 µM) | 0.06 µg/mL (≈ 0.121 µM) | 0.06 µg/mL (≈ 0.121 µM) | 
CO/N=C(\C(=O)N[C@@H]1C(=O)N2C(C(=O)[O-])=C([n+]3ccc4c(c3)ncn4C)CC[C@H]12)c1csc(N)n1 |  |  |  |  | 0.06 µg/mL (≈ 0.121 µM) | 0.5 µg/mL (≈ 1.01 µM) | 1 µg/mL (≈ 2.01 µM) | 0.125 µg/mL (≈ 0.252 µM) | 0.5 µg/mL (≈ 1.01 µM) | 4 µg/mL (≈ 8.06 µM) | 0.06 µg/mL (≈ 0.121 µM) | 0.5 µg/mL (≈ 1.01 µM) | 128 µg/mL (≈ 258 µM) | 0.25 µg/mL (≈ 0.504 µM) | 0.06 µg/mL (≈ 0.121 µM) | 8 µg/mL (≈ 16.1 µM) | 4 µg/mL (≈ 8.06 µM) | 0.06 µg/mL (≈ 0.121 µM) | 0.06 µg/mL (≈ 0.121 µM) | 
CO/N=C(\C(=O)N[C@@H]1C(=O)N2C(C(=O)[O-])=C([n+]3ccccc3)CC[C@H]12)c1csc(N)n1 | 30 mm | 30 mm | 31 mm | 82.6% | 0.06 µg/mL (≈ 0.136 µM) | 0.06 µg/mL (≈ 0.136 µM) | 2 µg/mL (≈ 4.52 µM) | 0.125 µg/mL (≈ 0.283 µM) | 0.5 µg/mL (≈ 1.13 µM) | 8 µg/mL (≈ 18.1 µM) | 0.03 µg/mL (≈ 0.0678 µM) | 0.25 µg/mL (≈ 0.565 µM) | 128 µg/mL (≈ 289 µM) | 0.5 µg/mL (≈ 1.13 µM) | 0.03 µg/mL (≈ 0.0678 µM) | 8 µg/mL (≈ 18.1 µM) | 4 µg/mL (≈ 9.04 µM) | 0.03 µg/mL (≈ 0.0678 µM) | 0.03 µg/mL (≈ 0.0678 µM) | half-life [12]: 21.2 min
CO/N=C(\C(=O)N[C@@H]1C(=O)N2C(C(=O)[O-])=C([n+]3cc(C)ccc3C)CC[C@H]12)c1csc(N)n1 |  |  |  |  | 0.125 µg/mL (≈ 0.266 µM) | 0.125 µg/mL (≈ 0.266 µM) | 1 µg/mL (≈ 2.13 µM) | 0.25 µg/mL (≈ 0.531 µM) | 0.5 µg/mL (≈ 1.06 µM) | 2 µg/mL (≈ 4.25 µM) | 0.125 µg/mL (≈ 0.266 µM) | 0.25 µg/mL (≈ 0.531 µM) | 128 µg/mL (≈ 272 µM) | 0.25 µg/mL (≈ 0.531 µM) | 0.125 µg/mL (≈ 0.266 µM) | 8 µg/mL (≈ 17 µM) | 4 µg/mL (≈ 8.5 µM) | 0.06 µg/mL (≈ 0.128 µM) | 0.03 µg/mL (≈ 0.0638 µM) | 
Cc1cc[n+](C2=C(C(=O)[O-])N3C(=O)[C@@H](NC(=O)/C(=N\OCc4ccccc4)c4csc(N)n4)[C@H]3CC2)cc1C |  |  |  |  | 2 µg/mL (≈ 3.66 µM) | 1 µg/mL (≈ 1.83 µM) | 8 µg/mL (≈ 14.6 µM) | 4 µg/mL (≈ 7.32 µM) | 0.125 µg/mL (≈ 0.229 µM) | 128 µg/mL (≈ 234 µM) | 0.06 µg/mL (≈ 0.11 µM) | 2 µg/mL (≈ 3.66 µM) | 128 µg/mL (≈ 234 µM) | 8 µg/mL (≈ 14.6 µM) | 1 µg/mL (≈ 1.83 µM) | 2 µg/mL (≈ 3.66 µM) | 1 µg/mL (≈ 1.83 µM) | 0.015 µg/mL (≈ 0.0274 µM) | 0.03 µg/mL (≈ 0.0549 µM) | 
CO/N=C(\C(=O)N[C@@H]1C(=O)N2C(C(=O)[O-])=C([n+]3ccc(C)c(C)c3)CC[C@H]12)c1csc(N)n1 | 30 mm | 30 mm | 31 mm |  | 0.06 µg/mL (≈ 0.128 µM) | 0.06 µg/mL (≈ 0.128 µM) | 0.25 µg/mL (≈ 0.531 µM) | 0.125 µg/mL (≈ 0.266 µM) | 0.25 µg/mL (≈ 0.531 µM) | 4 µg/mL (≈ 8.5 µM) | 0.06 µg/mL (≈ 0.128 µM) | 0.125 µg/mL (≈ 0.266 µM) | 128 µg/mL (≈ 272 µM) | 0.06 µg/mL (≈ 0.128 µM) | 0.03 µg/mL (≈ 0.0638 µM) | 4 µg/mL (≈ 8.5 µM) | 2 µg/mL (≈ 4.25 µM) | 0.015 µg/mL (≈ 0.0319 µM) | 0.03 µg/mL (≈ 0.0638 µM) | 
CC(C)(O/N=C(\C(=O)N[C@@H]1C(=O)N2C(C(=O)[O-])=C(C[n+]3ccccc3)CS[C@H]12)c1csc(N)n1)C(=O)O [CEFTAZIDIME] |  |  |  | 100% | 0.06 µg/mL (≈ 0.11 µM) | 0.125 µg/mL (≈ 0.229 µM) | 32 µg/mL (≈ 58.5 µM) |  | 0.06 µg/mL (≈ 0.11 µM) | 0.5 µg/mL (≈ 0.915 µM) | 0.06 µg/mL (≈ 0.11 µM) | 0.5 µg/mL (≈ 0.915 µM) | 2 µg/mL (≈ 3.66 µM) |  | 0.125 µg/mL (≈ 0.229 µM) | 16 µg/mL (≈ 29.3 µM) | 8 µg/mL (≈ 14.6 µM) | 0.06 µg/mL (≈ 0.11 µM) | 0.06 µg/mL (≈ 0.11 µM) | half-life [1]: 22.9 min
CO/N=C(\C(=O)N[C@@H]1C(=O)N2C(C(=O)[O-])=C([n+]3cccc4c3CCC4)CC[C@H]12)c1csc(N)n1 |  |  |  | 82.3% | 0.06 µg/mL (≈ 0.124 µM) | 0.5 µg/mL (≈ 1.04 µM) | 1 µg/mL (≈ 2.07 µM) | 0.125 µg/mL (≈ 0.259 µM) | 0.5 µg/mL (≈ 1.04 µM) | 8 µg/mL (≈ 16.6 µM) | 0.03 µg/mL (≈ 0.0622 µM) | 0.25 µg/mL (≈ 0.518 µM) | 128 µg/mL (≈ 265 µM) | 0.5 µg/mL (≈ 1.04 µM) | 0.03 µg/mL (≈ 0.0622 µM) | 4 µg/mL (≈ 8.29 µM) | 2 µg/mL (≈ 4.14 µM) | 0.03 µg/mL (≈ 0.0622 µM) | 0.03 µg/mL (≈ 0.0622 µM) | half-life [12]: 20.1 min
